Screening results deposited in PubChem BioAssay by The Scripps Research Institute Molecular Screening Center.
HCV NS3 hel inh: HCV NS3 helicase inhibition | NS3 helicase DNA unwinding, Cy5 molecular beacon fluorescence | inhibition, % at 10.9 µM | 0.56% of 290,000 active;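 active means inhibition above the mean of all tested compounds plus 3 SD, set per campaign, cut at about 35% in these data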;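 further: 0% = DMSO wells and 100% = thioflavine S control wells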
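System: Hepatitis C virus NS3 helicase domain fragment enzyme | Reagent: Annealed dual-labelled DNA beacon duplex, ATP-started | Compound dosing: 10.9 µM single point, 0.8% DMSO | Incubation: 1 h reaction at 25 °C, ATP-initiated | Technique: Cy5 fluorescence | Evaluation: Percent inhibition from t60/t0 fluorescence ratio | Benchmarks: Low DMSO, high thioflavine S at 110 µM | Replication: Singlicate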
EBNA-1 inh: blocks EBNA-1 binding to DNA; EBNA-1 DNA binding, fluorescence polarization; inhibition, % at 14.8 µM; 0.34% of 300,000 active; AID 1950; in the data active means inhibition above about 28%
CTSL1 counter: blocks F. hepatica cathepsin L1 in PFM18AAP counter-screen; recombinant F. hepatica cathepsin L1, Z-Leu-Arg-MCA fluorescence; inhibition, % at 5.96 µM; 0.49% of 300,000 active; AID 1906;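 active means inhibition above the mean of all tested compounds plus 3 SD, set per screening campaign, cut at about 17% in these data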;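 further: 0% = plate median of test compound wells and 100% = 1 µM Z-Phe-Ala-diazomethylketone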
ZTA DNA inh: blocks Epstein-Barr virus ZTA, an EBNA-1 counter-screen; P03206; ZTA-DNA binding, fluorescence polarization; inhibition, % at 11 µM; 0.15% of 320,000 active; AID 2234; in the data active means inhibition above about 33%
Target sequence (P03206 whole entry, looked up): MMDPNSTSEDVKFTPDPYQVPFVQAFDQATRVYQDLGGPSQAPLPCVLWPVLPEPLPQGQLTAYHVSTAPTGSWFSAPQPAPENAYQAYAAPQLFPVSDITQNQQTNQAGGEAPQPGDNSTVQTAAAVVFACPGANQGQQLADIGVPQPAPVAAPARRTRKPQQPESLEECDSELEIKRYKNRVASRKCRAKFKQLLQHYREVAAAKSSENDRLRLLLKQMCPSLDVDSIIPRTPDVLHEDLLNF
NS3 hel confirm: confirmation of Hepatitis C virus NS3 helicase inhibitors. NS3 helicase DNA unwinding, Cy5 molecular beacon fluorescence. 31% of 1,600 active. inhibition, % at 10.9 µM. AID 1943. shares compounds with HCV NS3 hel inh;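 active means inhibition above the mean of all tested compounds plus 3 SD, cutoff set per campaign, cut at about 36% in these data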
FID counter trip: displaces DNA intercalator in HCV helicase counter-screen | shares compounds with HCV NS3 hel inh | DNA fluorescent intercalator displacement, fluorescence | inhibition, % at 7.9 µM | 4% of 1,600 active | AID 1945; in the data active means inhibition above about 37%;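 further: 0% = vehicle and 100% = reference compound; higher means more displacement of ethidium bromide from the DNA hairpin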
DNA FID DR: counter-screen for HCV NS3 helicase inhibitors: DNA intercalator displacement dose response | shares compounds with HCV NS3 hel inh | fluorescent intercalator displacement from DNA, fluorescence | IC50, µM | 120 tested, under 10 active; call rule not given here
* = called active by the depositor; i = inactive; x = no result given; + = active, no number. Hits are enriched below; roughly 1.4% of the tested compounds scored in any of these assays.

SMILES	HCV NS3 hel inh	EBNA-1 inh	CTSL1 counter	ZTA DNA inh	NS3 hel confirm	FID counter trip	others
COc1ccc(N2C(=O)C3C(C2=O)C(C(=O)c2ccc(Cl)cc2)N2CCCC32)cc1 (centres undefined)	40*	8	-2	3	33	-24
CC(C)c1ccc(C(CC(=O)c2ccc(Cl)cc2)C(=O)O)cc1 (centres undefined)	37*	3	-1	-4	68*	-19
C=CCN1C(=O)/C(=c2\sc3nc(=O)c(Cc4ccccc4)nn3c2=O)c2ccccc21	16	9	2	-9	x	x
Cc1ccc(-c2ccc(/C=N/NC(N)=S)o2)cc1	-3	-1	12	3	x	x
CC1=C(C#N)C(=O)NC(=O)/C1=C\c1ccc(-c2ccc(C)cc2[N+](=O)[O-])o1	40*	x	x	x	63*	49*
CCOC(=O)n1c(=O)n(C)c2ccc(Br)cc21	112*	-4	-2	-7	-3	6
CC(=O)Nc1ccc(C(=O)CSc2nnnn2C)cc1	-5	3	3	-8	x	x
Cc1cc(C(=O)OCC(=O)NC(C)C)c(C)o1	0	-2	-3	6	x	x
CCCC(C(=O)O)N1C(=O)/C(=C/c2cccn2C)SC1=S (centres undefined)	36*	-1	10	-4	39*	-16
Cc1[nH]n(C(N)=S)c(=O)c1N=Nc1cccc(Cl)c1	58*	-6	10	-17	-20	17
O=C1C(=O)N(Cc2cccnc2)C(c2cccc(O)c2)/C1=C(\O)c1ccc2c(c1)OCCO2 (centres undefined)	3	-7	-4	-12	x	x
CN1C2CCC1CC(NS(=O)(=O)c1cccc(C(F)(F)F)c1)C2 (centres undefined)	4	7	-1	2	x	x
COc1ccccc1NCCC(=O)O	0	4	-6	10	x	x
COc1ccc(NC(=O)CCCNC(=O)Cn2cnc3sc(C)c(C)c3c2=O)cc1OC	18	3	2	-15	x	x
CC(=O)N(C)c1ccc(NS(=O)(=O)c2cc(Cl)ccc2Cl)cc1	-5	-22	-5	1	x	x
COc1ccc(CN2CCN(Cc3ccc(C(F)(F)F)cc3)CC2)cc1	-46	-2	-1	-11	x	x
Cc1csc(NC(=O)CSc2nnc(NC(=O)C3CC(=O)N(c4ccccc4)C3)s2)n1 (centres undefined)	1	-8	-17	9	x	x
Cn1c2ccccc2c(=O)c2ccc(-c3ccc4c(c3)OCO4)cc21	43*	11	6	9	7	2
CC(=O)Nc1ccc(NC(=O)N(c2ccccc2)c2ccccc2)cc1	-12	8	1	4	x	x
COc1ccc(NC(=S)NC(=O)/C=C/c2ccco2)cc1	11	-6	-1	3	x	x
COc1cc(Br)c(-c2sc(Nc3ccccc3)n[n+]2-c2ccc(F)cc2)cc1OC	45*	-4	0	5	13	-5
CCc1nc(OCc2ccco2)c2sc3nc4c(cc3c2n1)COC(C)(C)C4	48*	5	4	1	-14	-18
CCOc1ccc(/C=C2/Sc3ccc(C(=O)N4CCN(C(=O)c5ccco5)CC4)cc3N(C)C2=O)cc1OC	-15	-7	1	13	x	x
O=S(=O)(c1ccc(Cl)cc1Br)N1CCCCC1	-6	8	2	19	x	x
N#Cc1c(SCC(=O)Nc2ccc(Cl)cc2Cl)sc2c(O)cc(=O)[nH]c12	30	0	2	3	x	x
SMILES	HCV NS3 hel inh	EBNA-1 inh	CTSL1 counter	ZTA DNA inh	NS3 hel confirm	FID counter trip	others
CCC(C)NC(=O)CSc1ncnc2sccc12 (centres undefined)	3	10	-1	5	x	x
Cc1cccc(N2C(=O)C(O)=C(C(=O)c3cccs3)C2c2ccc(C(C)C)cc2)n1 (centres undefined)	55*	12	1	5	78*	-10	DNA FID DR=>79
Cc1ccc(NC(=O)CN2C(=O)N/C(=C/c3ccco3)C2=O)cc1	39*	1	2	17	9	7
CSc1nc(SCC(=O)O)c2sc3nc(-c4ccccc4)c4c(c3c2n1)CCC4	-1	x	x	x	x	x
O=C1CSC(=S)N1/N=C/c1ccc(Cl)c([N+](=O)[O-])c1	44*	6	2	4	51*	8
Cc1ccc(-c2nn(Cc3ccccc3)cc2/C=C/C(=O)O)cc1	44*	-12	-7	-7	10	-9
CCOC(=O)c1sc(N2C(=O)C(O)=C(C(=O)c3ccco3)C2c2cccc([N+](=O)[O-])c2)nc1C (centres undefined)	105*	15	2	4	115*	24
CC(C)CNC(=O)C1CCCN(C(=O)NCc2ccccc2)C1 (centres undefined)	33	-5	-4	-6	x	x
CCN(CC)c1ccc2c(-c3ccc(S(=O)(=O)O)cc3S(=O)(=O)[O-])c3ccc(=[N+](CC)CC)cc-3oc2c1	51*	200*	6	+	84*	x
O=C(Nc1c(F)cc(F)cc1Br)c1cc(-c2ccccc2)on1	-7	-2	-1	-8	x	x
O=C(O)C1Nc2ccc(Br)cc2C2C=CCC12 (centres undefined)	43*	22	-2	24	88*	-4
Cc1cc(N2CCCCC2)nc2ccccc12	-4	-2	2	3	x	x
CC(C)C1N=C2c3ccccc3N=C(SCc3cc(=O)n4cc(Cl)ccc4n3)N2C1=O (centres undefined)	5	-15	2	-4	x	x
O=[N+]([O-])c1ccc(N2N=C(c3ccco3)CC2c2ccccc2)cc1 (centres undefined)	38*	-15	-2	11	18	26
CCOC(=O)Nc1ccc([N+](=O)[O-])cc1OC	42*	-12	0	1	-12	0
Cc1cccc(C(=O)OCc2cc(=O)oc3c(C)c(C)ccc23)c1O	37*	-10	11	-17	-11	14
O=C(O)CCCNc1cc(N2CCN(C(=O)c3ccco3)CC2)c2noc3c2c1C(=O)c1ccccc1-3	37*	81*	7	149*	72*	-26
O=C(O)c1cc2nc(-c3cccs3)cc(C(F)(F)F)n2n1	39*	-3	0	-13	2	9
Cn1cccc1CC(=O)NNC(=S)NC(=O)c1ccc(F)cc1	45*	1	-1	-1	-10	-3
Cc1cc(C)c2cc(C#N)c(SCC(=O)NCC3CCCO3)nc2c1 (centres undefined)	13	5	4	11	x	x
CCCOC(=O)c1ccc(NC(=O)C(=O)NCC2CCCO2)cc1 (centres undefined)	6	2	1	6	x	x
O=C(COC(=O)/C=C/c1ccco1)Nc1ncc(C(F)(F)F)cc1Cl	55*	-1	-13	13	7	-18
O=C(O)[C@H](Cc1ccccc1)NC(=O)C(c1ccccc1)(c1ccccc1)c1ccccc1	5	-17	6	-1	x	x
CCCc1cc(=O)[nH]c(SCCOc2ccc(Cl)cc2)n1	7	-2	1	-8	x	x
COc1ccc(OC)c(-c2c3cc(O)c(=O)cc-3oc3cc(O)c(O)cc23)c1	44*	20	-7	6	87*	i
